Measured values reported in ChEMBL document CHEMBL1129661, “The chemistry of Pseudomonic acid. 15. Synthesis and antibacterial activity of a series of 5-alkyl, 5-alkenyl, and 5-heterosubstituted oxazoles” (1996).
Converted amounts (≈) assume the structure as drawn.

Experiments:
Haemophilus influenzae [1] = assay: Minimal inhibitory concentration against Haemophilus influenzae Q1; assay type: functional
Method in brief: (§1)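 Agar dilution method. Each plate was spot-inoculated with 1 µL spots, about 10^6 CFU per spot. Plates were incubated 18-24 h at 37 °C.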

Moraxella catarrhalis [2] = assay: Minimal inhibitory concentration of compound against Moraxella catarrhalis 1502; assay type: functional; method in brief: as §1
Streptococcus pneumoniae [3] = assay: Minimal inhibitory concentration against Streptococcus pneumoniae PU7; assay type: functional; method in brief: as §1
Streptococcus pyogenes [4] = assay: Minimal inhibitory concentration against Streptococcus pyogenes CN10; assay type: functional; method in brief: as §1
Staphylococcus aureus [5] = assay: Minimal inhibitory concentration against Staphylococcus aureus Oxford NCTC 6571; assay type: functional; method in brief: as §1
Moraxella catarrhalis [6] = assay: Minimal inhibitory concentration of compound against Moraxella catarrhalis H; assay type: functional; method in brief: as §1
Staphylococcus aureus [7] = assay: Minimal inhibitory concentration of compound against Staphylococcus aureus Russell; assay type: functional; method in brief: as §1
Haemophilus influenzae [8] = assay: Minimal inhibitory concentration against Haemophilus influenzae WY21; assay type: functional; method in brief: as §1
Moraxella catarrhalis [9] = assay: Minimal inhibitory concentration of compound against Moraxella catarrhalis 1502; No bacterial growth; assay type: functional, organism-based; method in brief: as §1
Haemophilus influenzae [10] = assay: Minimal inhibitory concentration against Haemophilus influenzae H128; assay type: functional; method in brief: as §1
Streptococcus pyogenes [11] = assay: Minimal inhibitory concentration of compound against Streptococcus pyogenes BCA; assay type: functional; method in brief: as §1
Streptococcus pneumoniae [12] = assay: Minimal inhibitory concentration of compound against Streptococcus pneumoniae PU7; No bacterial growth; assay type: functional, organism-based; method in brief: as §1
Streptococcus pneumoniae [13] = assay: Minimal inhibitory concentration of compound against Streptococcus pneumoniae 1629; assay type: functional; method in brief: as §1

SMILES | MIC (Haemophilus influenzae [1]) [µg/mL] | MIC (Moraxella catarrhalis [2]) [µg/mL] | MIC (Streptococcus pneumoniae [3]) [µg/mL] | MIC (Streptococcus pyogenes [4]) [µg/mL] | MIC (Staphylococcus aureus [5]) [µg/mL] | MIC (Moraxella catarrhalis [6]) [µg/mL] | MIC (Staphylococcus aureus [7]) [µg/mL] | MIC (Haemophilus influenzae [8]) [µg/mL] | MIC (Moraxella catarrhalis [9]) | MIC (Haemophilus influenzae [10]) [µg/mL] | MIC (Streptococcus pyogenes [11]) [µg/mL] | MIC (Streptococcus pneumoniae [12]) | MIC (Streptococcus pneumoniae [13]) [µg/mL]
COC(=O)c1nc(/C=C(\C)C[C@@H]2OC[C@H](C[C@@H]3O[C@H]3[C@@H](C)[C@H](C)O)[C@@H](O)[C@H]2O)oc1OC | 128 (≈ 281 µM) | > 128 | > 128 | > 128 | > 128 | – | – | – | – | – | – | – | –
C/C(=C\c1ncc(Sc2ccccc2)o1)C[C@@H]1OC[C@H](C[C@@H]2O[C@H]2[C@@H](C)[C@H](C)O)[C@@H](O)[C@H]1O | 8 (≈ 16.8 µM) | 8 (≈ 16.8 µM) | 32 (≈ 67.3 µM) | 4 (≈ 8.41 µM) | – | – | 16 (≈ 33.6 µM) | – | – | – | – | – | –
C/C(=C\c1ncc(CCCC(=O)[O-])o1)C[C@@H]1OC[C@H](C[C@@H]2O[C@H]2[C@@H](C)[C@H](C)O)[C@@H](O)[C@H]1O.[Na+] | – | 32 | 64 | 64 | 32 | – | – | 8 | – | – | – | – | –
C/C(=C\c1ncc(/C=C/C(=O)[O-])o1)C[C@@H]1OC[C@H](C[C@@H]2O[C@H]2[C@@H](C)[C@H](C)O)[C@@H](O)[C@H]1O.[Na+] | 16 | 16 | 64 | 64 | 64 | – | – | – | – | – | – | – | –
COC(=O)c1nc(/C=C(\C)C[C@@H]2OC[C@H](C[C@@H]3O[C@H]3[C@@H](C)[C@H](C)O)[C@@H](O)[C@H]2O)oc1N1CCCCC1 | 2 (≈ 3.93 µM) | – | 32 (≈ 62.9 µM) | 128 (≈ 252 µM) | 16 (≈ 31.5 µM) | – | – | – | No growth | – | – | – | –
C/C(=C\c1ncc(N(C)c2ccccc2)o1)C[C@@H]1OC[C@H](C[C@@H]2O[C@H]2[C@@H](C)[C@H](C)O)[C@@H](O)[C@H]1O | – | 32 (≈ 67.7 µM) | 32 (≈ 67.7 µM) | 16 (≈ 33.9 µM) | 16 (≈ 33.9 µM) | – | – | – | – | 16 (≈ 33.9 µM) | – | – | –
CCOC(=O)Oc1cnc(/C=C(\C)C[C@@H]2OC[C@H](C[C@@H]3O[C@H]3[C@@H](C)[C@H](C)O)[C@@H](O)[C@H]2O)o1 | 32 (≈ 70.3 µM) | 32 (≈ 70.3 µM) | > 128 | > 128 | > 128 | – | – | – | – | – | – | – | –
C/C(=C\c1ncc(CO)o1)C[C@@H]1OC[C@H](C[C@@H]2O[C@H]2[C@@H](C)[C@H](C)O)[C@@H](O)[C@H]1O | 2 (≈ 5.03 µM) | 8 (≈ 20.1 µM) | – | 32 (≈ 80.5 µM) | 32 (≈ 80.5 µM) | – | – | – | – | – | – | No growth | –
C/C(=C\c1ncco1)C[C@@H]1OC[C@H](C[C@@H]2O[C@H]2[C@@H](C)[C@H](C)O)[C@@H](O)[C@H]1O | 2 (≈ 5.44 µM) | 4 (≈ 10.9 µM) | – | 32 (≈ 87.1 µM) | 16 (≈ 43.5 µM) | – | – | – | – | – | – | – | 128 (≈ 348 µM)
C/C(=C\c1ncc(C(=O)[O-])o1)C[C@@H]1OC[C@H](C[C@@H]2O[C@H]2[C@@H](C)[C@H](C)O)[C@@H](O)[C@H]1O.[Na+] | > 128 | > 128 | > 128 | > 128 | > 128 | – | – | – | – | – | – | – | –
C/C(=C\C(=O)OCCCCCCCCC(=O)O)C[C@@H]1OC[C@H](C[C@@H]2O[C@H]2[C@@H](C)[C@H](C)O)[C@@H](O)[C@H]1O [MUPIROCIN] | 0.03 (≈ 0.0599 µM) | 0.25 (≈ 0.499 µM) | 0.25 (≈ 0.499 µM) | 0.13 (≈ 0.26 µM) | 0.25 (≈ 0.499 µM) | – | – | – | – | – | – | – | –

The next lines start with the values.

MIC (Haemophilus influenzae [1]) [µg/mL] | MIC (Moraxella catarrhalis [2]) [µg/mL] | MIC (Streptococcus pneumoniae [3]) [µg/mL] | MIC (Streptococcus pyogenes [4]) [µg/mL] | MIC (Staphylococcus aureus [5]) [µg/mL] | MIC (Moraxella catarrhalis [6]) [µg/mL] | MIC (Staphylococcus aureus [7]) [µg/mL] | MIC (Haemophilus influenzae [8]) [µg/mL] | MIC (Moraxella catarrhalis [9]) | MIC (Haemophilus influenzae [10]) [µg/mL] | MIC (Streptococcus pyogenes [11]) [µg/mL] | MIC (Streptococcus pneumoniae [12]) | MIC (Streptococcus pneumoniae [13]) [µg/mL] | SMILES
2 (≈ 4.07 µM) | 16 (≈ 32.5 µM) | 16 (≈ 32.5 µM) | 4 (≈ 8.14 µM) | 16 (≈ 32.5 µM) | – | – | – | – | – | – | – | – | C/C(=C\c1ncc([S+]([O-])c2ccccc2)o1)C[C@@H]1OC[C@H](C[C@@H]2O[C@H]2[C@@H](C)[C@H](C)O)[C@@H](O)[C@H]1O (stereo partly drawn)
4 (≈ 7.44 µM) | 64 (≈ 119 µM) | 8 (≈ 14.9 µM) | 4 (≈ 7.44 µM) | 4 (≈ 7.44 µM) | – | – | – | – | – | – | – | – | COC(=O)CCCCCCCCc1cnc(/C=C(\C)C[C@@H]2OC[C@H](C[C@@H]3O[C@H]3[C@@H](C)[C@H](C)O)[C@@H](O)[C@H]2O)o1
2 (≈ 5.06 µM) | 16 (≈ 40.5 µM) | 16 (≈ 40.5 µM) | – | 2 (≈ 5.06 µM) | – | – | – | – | – | – | – | – | CCc1cnc(/C=C(\C)C[C@@H]2OC[C@H](C[C@@H]3O[C@H]3[C@@H](C)[C@H](C)O)[C@@H](O)[C@H]2O)o1
0.13 (≈ 0.293 µM) | – | 4 (≈ 9.02 µM) | 8 (≈ 18 µM) | 8 (≈ 18 µM) | 16 (≈ 36.1 µM) | – | – | – | – | – | – | – | CC[S+]([O-])c1cnc(/C=C(\C)C[C@@H]2OC[C@H](C[C@@H]3O[C@H]3[C@@H](C)[C@H](C)O)[C@@H](O)[C@H]2O)o1 (stereo partly drawn)
0.5 (≈ 1.22 µM) | 4 (≈ 9.72 µM) | 2 (≈ 4.86 µM) | 2 (≈ 4.86 µM) | 2 (≈ 4.86 µM) | – | – | – | – | – | – | – | – | CCOc1cnc(/C=C(\C)C[C@@H]2OC[C@H](C[C@@H]3O[C@H]3[C@@H](C)[C@H](C)O)[C@@H](O)[C@H]2O)o1
0.5 (≈ 1.11 µM) | – | 1 (≈ 2.21 µM) | – | 2 (≈ 4.43 µM) | – | – | – | – | – | 4 (≈ 8.86 µM) | – | – | COC(=O)/C=C/c1cnc(/C=C(\C)C[C@@H]2OC[C@H](C[C@@H]3O[C@H]3[C@@H](C)[C@H](C)O)[C@@H](O)[C@H]2O)o1
1 (≈ 2.35 µM) | 8 (≈ 18.8 µM) | 8 (≈ 18.8 µM) | 8 (≈ 18.8 µM) | 4 (≈ 9.4 µM) | – | – | – | – | – | – | – | – | COC(=O)c1cnc(/C=C(\C)C[C@@H]2OC[C@H](C[C@@H]3O[C@H]3[C@@H](C)[C@H](C)O)[C@@H](O)[C@H]2O)o1
1 (≈ 2.06 µM) | 0.5 (≈ 1.03 µM) | 4 (≈ 8.24 µM) | 1 (≈ 2.06 µM) | 1 (≈ 2.06 µM) | – | – | – | – | – | – | – | – | C/C(=C\c1ncc(C2SCCCS2)o1)C[C@@H]1OC[C@H](C[C@@H]2O[C@H]2[C@@H](C)[C@H](C)O)[C@@H](O)[C@H]1O
1 (≈ 2.36 µM) | 4 (≈ 9.44 µM) | 4 (≈ 9.44 µM) | 0.5 (≈ 1.18 µM) | 1 (≈ 2.36 µM) | – | – | – | – | – | – | – | – | CCCCc1cnc(/C=C(\C)C[C@@H]2OC[C@H](C[C@@H]3O[C@H]3[C@@H](C)[C@H](C)O)[C@@H](O)[C@H]2O)o1
– | 8 (≈ 17.7 µM) | 16 (≈ 35.4 µM) | 16 (≈ 35.4 µM) | 8 (≈ 17.7 µM) | – | – | 0.25 (≈ 0.554 µM) | – | – | – | – | – | COC(=O)/C=C\c1cnc(/C=C(\C)C[C@@H]2OC[C@H](C[C@@H]3O[C@H]3[C@@H](C)[C@H](C)O)[C@@H](O)[C@H]2O)o1
1 (≈ 2.34 µM) | 8 (≈ 18.7 µM) | 8 (≈ 18.7 µM) | 4 (≈ 9.36 µM) | 8 (≈ 18.7 µM) | – | – | – | – | – | – | – | – | CCSc1cnc(/C=C(\C)C[C@@H]2OC[C@H](C[C@@H]3O[C@H]3[C@@H](C)[C@H](C)O)[C@@H](O)[C@H]2O)o1
– | 2 (≈ 4.28 µM) | 4 (≈ 8.56 µM) | 0.5 (≈ 1.07 µM) | 1 (≈ 2.14 µM) | – | – | 1 (≈ 2.14 µM) | – | – | – | – | – | COC(=O)CCCc1cnc(/C=C(\C)C[C@@H]2OC[C@H](C[C@@H]3O[C@H]3[C@@H](C)[C@H](C)O)[C@@H](O)[C@H]2O)o1
4 | 8 | 4 | 1 | 4 | – | – | – | – | – | – | – | – | C/C(=C\c1ncc(CCCCCCCCC(=O)[O-])o1)C[C@@H]1OC[C@H](C[C@@H]2O[C@H]2[C@@H](C)[C@H](C)O)[C@@H](O)[C@H]1O.[Na+]
– | 16 (≈ 34.8 µM) | 16 (≈ 34.8 µM) | 8 (≈ 17.4 µM) | 8 (≈ 17.4 µM) | – | – | – | – | 8 (≈ 17.4 µM) | – | – | – | C/C(=C\c1ncc(Oc2ccccc2)o1)C[C@@H]1OC[C@H](C[C@@H]2O[C@H]2[C@@H](C)[C@H](C)O)[C@@H](O)[C@H]1O
0.5 (≈ 1.11 µM) | – | 8 (≈ 17.8 µM) | 4 (≈ 8.88 µM) | 8 (≈ 17.8 µM) | 8 (≈ 17.8 µM) | – | – | – | – | – | – | – | C/C(=C\c1ncc(N2CCCCC2)o1)C[C@@H]1OC[C@H](C[C@@H]2O[C@H]2[C@@H](C)[C@H](C)O)[C@@H](O)[C@H]1O
4 (≈ 10.1 µM) | 8 (≈ 20.2 µM) | 64 (≈ 162 µM) | 16 (≈ 40.5 µM) | 2 (≈ 5.06 µM) | – | – | – | – | – | – | – | – | C/C(=C\c1ncc(C=O)o1)C[C@@H]1OC[C@H](C[C@@H]2O[C@H]2[C@@H](C)[C@H](C)O)[C@@H](O)[C@H]1O
